Converted amounts (≈) assume the structure as drawn.
Assays:
Type in all cases: functional
[1] = system: Bacillus subtilis; assay: Antimicrobial activity against Bacillus subtilis at 70 ug by agar diffusion test; details: read-out: IZ
Outline: (§1)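 Agar diffusion test: 70 µg of sample applied per 9 mm diameter platelet. Read-out is the diameter of the growth-inhibition zone in mm.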

[2] = system: Staphylococcus aureus; assay: Antimicrobial activity against […] at 70 ug by agar diffusion test; details: read-out: IZ; outline: as §1
[3] = system: Streptomyces viridochromogenes; assay: Antimicrobial activity against Streptomyces viridochromogenes at 70 ug by agar diffusion test; details: read-out: IZ; outline: as §1
[4] = system: Escherichia coli; assay: Antimicrobial activity against Escherichia coli at 70 ug by agar diffusion test; details: read-out: IZ; outline: as §1
[5] = system: Candida albicans; assay: Antimicrobial activity against Candida albicans at 70 ug by agar diffusion test; details: read-out: IZ; outline: as §1
[6] = system: Rhizomucor miehei; assay: Antimicrobial activity against Mucor miehei at 70 ug by agar diffusion test; details: read-out: IZ; outline: as §1
[7] = system: Chlorella vulgaris; assay: Antimicrobial activity against Chlorella vulgaris at 70 ug by agar diffusion test; details: read-out: IZ; outline: as §1
[8] = system: Chlorella sorokiniana; assay: Antimicrobial activity against Chlorella sorokiniana at 70 ug by agar diffusion test; details: read-out: IZ; outline: as §1
[9] = system: Desmodesmus subspicatus; assay: Antimicrobial activity against Scenedesmus subspicatus at 70 ug by agar diffusion test; details: read-out: IZ; outline: as §1
[10] = system: Artemia salina; assay: Antimicrobial activity against Artemia salina at 70 ug by agar diffusion test; details: read-out: IZ; outline: as §1
[11] = Cytotoxicity against human HM02 cells
Outline: (§2)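 In vitro growth inhibition of human cancer cell lines was measured following the NCI guidelines. Cell lines: HM02 (gastric adenocarcinoma), HepG2 (hepatocellular carcinoma) and MCF 7 (breast adenocarcinoma).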

[12] = system: HepG2; assay: Cytotoxicity against human HepG2 cells; outline: as §2
[13] = system: MCF7; assay: Cytotoxicity against human MCF7 cells; outline: as §2
[14] = system: HepG2; assay: Cell cycle arrest in human HepG2 cells by accumulation at subG1 phase at 5 ug/mL after 24 hrs by PI staining
Outline: (§3)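 HepG2 cells were exposed for 24 h, trypsinized, and washed in RPMI 1640 with 1% fetal bovine serum. They were stained 15 min at room temperature in the dark in 150 µg/mL propidium iodide, 1% Triton X-100, 1% BSA and 4 mM sodium citrate, pH 7.4. RNase A was then added for 30 min at room temperature. Output is % cells per phase, mean ± SE of three independent experiments, t-test versus control.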

[15] = system: HepG2; assay: Cell cycle arrest in human HepG2 cells by accumulation at G1 phase at 5 ug/mL after 24 hrs by PI staining; outline: as §3
[16] = system: HepG2; assay: Cell cycle arrest in human HepG2 cells by accumulation at S phase at 5 ug/mL after 24 hrs by PI staining; outline: as §3
[17] = system: HepG2; assay: Cell cycle arrest in human HepG2 cells by accumulation at G2/M phase at 5 ug/mL after 24 hrs by PI staining; outline: as §3

CC(C)CCC[C@H]1CCCCC(=O)O1
zone of inhibition at 70 µg/disc [1]: 0 mm
zone of inhibition at 70 µg/disc [2]: 0 mm
zone of inhibition at 70 µg/disc [3]: 13 mm
zone of inhibition at 70 µg/disc [4]: 0 mm
zone of inhibition at 70 µg/disc [5]: 0 mm
zone of inhibition at 70 µg/disc [6]: 11 mm
zone of inhibition at 70 µg/disc [7]: 11 mm
zone of inhibition at 70 µg/disc [8]: 12 mm
zone of inhibition at 70 µg/disc [9]: 11 mm
zone of inhibition at 70 µg/disc [10]: 0 mm
GI50 [11]: 2.7 µg/mL (≈ 13.6 µM)
TGI [11]: 6.1 µg/mL (≈ 30.8 µM)
GI50 [12]: 2.2 µg/mL (≈ 11.1 µM)
TGI [12]: 6.8 µg/mL (≈ 34.3 µM)
GI50 [13]: 0.11 µg/mL (≈ 0.555 µM)
TGI [13]: 4 µg/mL (≈ 20.2 µM)

CC[C@H](C)CCC[C@H]1CCCCC(=O)O1
zone of inhibition at 70 µg/disc [1]: 0 mm
zone of inhibition at 70 µg/disc [2]: 11 mm
zone of inhibition at 70 µg/disc [3]: 15 mm
zone of inhibition at 70 µg/disc [4]: 0 mm
zone of inhibition at 70 µg/disc [5]: 11 mm
zone of inhibition at 70 µg/disc [6]: 15 mm
zone of inhibition at 70 µg/disc [7]: 15 mm
zone of inhibition at 70 µg/disc [8]: 22 mm
zone of inhibition at 70 µg/disc [9]: 20 mm
zone of inhibition at 70 µg/disc [10]: 0 mm
GI50 [11]: 1.9 µg/mL (≈ 8.95 µM)
TGI [11]: 5.6 µg/mL (≈ 26.4 µM)
GI50 [12]: 1.4 µg/mL (≈ 6.59 µM)
TGI [12]: 5.7 µg/mL (≈ 26.8 µM)
GI50 [13]: 0.12 µg/mL (≈ 0.565 µM)
TGI [13]: 2.6 µg/mL (≈ 12.2 µM)
Activity [14]: 5.7%
Activity [15]: 73.7%
Activity [16]: 11%
Activity [17]: 9.8%

Reference: ChEMBL document CHEMBL1146500, “Novel caprolactones from a marine streptomycete” (2004)
